# Published values pooled from the literature.
# Compare with care: the assays were run in different laboratories.
# Target: Histamine H3 receptor (HRH3, Homo sapiens, UniProt Q9Y5N1)
SMILES,observed,technique,tested at,inhibition [%]
CC(=O)Nc1ncc(CN2CCC[C@H](Cc3cc(C)nc(C)c3)C2)s1,ligand displacement,,10 µM,10.8
CCN(Cc1ccccc1C(F)(F)F)C(=O)C1CCN(S(=O)(=O)c2ccc3[nH]ncc3c2)CC1,ligand displacement,radioligand,10 µM,6
CCS(=O)(=O)c1cc2cc(C[C@](O)(CC(C)(C)c3ccc(F)cc3C(N)=O)C(F)(F)F)[nH]c2cn1,ligand displacement,,10 µM,11.7
CN1CCN(CCCOc2ccc(=O)n(-c3ccc(Cl)c(Cl)c3)n2)CC1,ligand displacement,,1 µM,38.2
N#Cc1cc(Cn2c(N3CCCC3)nc3ccccc32)ccc1F,ligand displacement,,10 µM,1.97
COc1ccc(-n2nc(OCCCN3CCCCC3)ccc2=O)cc1,ligand displacement,,1 µM,23.3
CCN(CC)c1ccc(C2Nc3ccc(C(=O)c4ccccc4)cc3NC3=C2C(=O)CC(C)(C)C3)cc1 (stereo not drawn),ligand displacement,radioligand,10 µM,43
O=C(c1ccc(F)cc1)N(Cc1ccccc1)C1CCCCC1,cell-free assay,,10 µM,15
CCCNc1nc2ccccc2n1Cc1ccc(Cl)cc1,ligand displacement,,10 µM,-5.56
